Assay [1] addresses Serine/threonine-protein kinase PRP4 homolog (Homo sapiens) (UniProt Q13523). Description: Inhibition of human PRP4 (663 to end residues) using casein as substrate measured after 40 mins in presence of [gamma33P]ATP by scintillation counting method. The gist of the method:
(§1)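 Kinase panel of 422 kinases screened by Eurofins KinaseProfiler at a single test-compound concentration of 10 µM.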

In assay [2] the target is T1, Nucleosome-remodeling factor subunit BPTF (Homo sapiens, UniProt Q12830). The assay can be described thus: Binding affinity to human N-terminal His-tagged FALZ assessed as change in melting temperature at 10 uM by SYPRO orange dye-based fluorescence assay. In short, it runs like this:
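Thermal shift with His-tagged human bromodomain at 2 μM final in 10 mM HEPES pH 7.5, 500 mM NaCl. Compound at 10 μM final with 0.1% DMSO; SYPRO Orange at 1:1000. Equilibrated 3 min at 25 °C, then heated from 25 to 95 °C at 1 °C/min. Melting temperature shift taken from fluorescence; at least duplicate.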

Assay [3] concerns the target T1, Nucleosome-remodeling factor subunit BPTF. The assay can be described thus: Binding affinity to human N-terminal His-tagged FALZ by isothermal titration calorimetry. In short, it runs like this:
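Bromodomain (His-tag removed by TEV for PCAF and GCN5) in the syringe, ligand in the cell. One 0.4 μL injection, then 19 of 2 μL. Dilution heat subtracted; KD from an independent single-site binding model.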

In assay [4] the target is Protein polybromo-1 (Homo sapiens) (UniProt Q86U86). Description: Binding affinity to human partial length PBRM1 bromodomain 2 (S178 to E291 residues) expressed in bacterial expression system at 1 uM by BROMOscan assay. In short, it runs like this: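 BROMOscan bromodomain cross-screen run by an outside service, compound at 1 µM against 32 recombinant bromodomains. Binding given as percent of control.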

Assay [5] has as its system Tyrosine-protein kinase ABL1 (Homo sapiens), P00519 [M351T]. Description: Inhibition of recombinant human ABL M351T mutant (27 to end residues) at 10 uM using EAIYAAPFAKKK as substrate measured after 40 mins in presence of [gamma33P]ATP by scintillation counting method.
Assay [6] deals with Serine/threonine-protein kinase BRSK1 (Homo sapiens) (UniProt Q8TDC3). Description: Inhibition of recombinant human BrSK1 (2 to end residues) at 10 uM using KKKVSRSGLYRSPSMPENLNRPR as substrate measured after 120 mins in presence of [gamma33P]ATP by scintillation counting method.
Assay [7] deals with Serine/threonine-protein kinase 17B (Homo sapiens) (UniProt O94768). Description: Inhibition of recombinant full-length human DRAK2 at 10 uM using KKRPQRRYSNVF as substrate measured after 120 mins in presence of [gamma33P]ATP by scintillation counting method.
In assay [8] the target is Mitogen-activated protein kinase kinase kinase kinase 4 (Homo sapiens) (UniProt O95819). The assay can be described thus: Inhibition of recombinant human MAP4K4 (1 to 328 residues) at 10 uM using RLGRDKYKTLRQIRQ as substrate measured after 40 mins in presence of [gamma33P]ATP by scintillation counting method.
Assay [9] has as its target Mitogen-activated protein kinase kinase kinase 2 (Homo sapiens) (UniProt Q9Y2U5). Description: Inhibition of recombinant full-length human MEKK2 at 10 uM using myelin basic protein as substrate measured after 40 mins in presence of [gamma33P]ATP by scintillation counting method.
For assay [10], the system named is Hepatocyte growth factor receptor (Homo sapiens), P08581 [D1228N]. Description: Inhibition of recombinant human MET A1209G/V1290L/D1246N mutant (974 to end residues) at 10 uM using KKKGQEEEYVFIE as substrate measured after 40 mins in presence of [gamma33P]ATP by scintillation counting method.
The target of assay [11] is Serine/threonine-protein kinase MRCK gamma (Homo sapiens) (UniProt Q6DT37). Description: Inhibition of recombinant human MRCKgamma at 10 uM using KKRNRTLTV as substrate measured after 40 mins in presence of [gamma33P]ATP by scintillation counting method.
In assay [12] the target is Myosin-IIIb (Homo sapiens) (UniProt Q8WXR4). Description: Inhibition of recombinant full-length human MYO3B (1 to 326 residues) at 10 uM using RLGRDKYKTLRQIRQ as substrate measured after 40 mins in presence of [gamma33P]ATP by scintillation counting method.
The target in assay [13] is Platelet-derived growth factor receptor beta (Homo sapiens) (UniProt P09619). Description: Inhibition of recombinant human PDGFRbeta (557 to end residues) at 10 uM using poly(Glu, Tyr) 4:1 as substrate measured after 40 mins in presence of [gamma33P]ATP by scintillation counting method.
For assay [14], the target named is Serine/threonine-protein kinase pim-2 (Homo sapiens) (UniProt Q9P1W9). The assay can be described thus: Inhibition of recombinant human Pim2 (2 to end residues) at 10 uM using RSRHSSYPAGT as substrate measured after 40 mins in presence of [gamma33P]ATP by scintillation counting method.
The test system of assay [15] is RAC-beta serine/threonine-protein kinase (Homo sapiens), P31751 [S474D]. Description: Inhibition of recombinant full-length human PKBbeta S474D mutant (120 to end residues) at 10 uM using GRPRTSSFAEGKK as substrate measured after 40 mins in presence of [gamma33P]ATP by scintillation counting method.
Assay [16] has as its target Serine/threonine-protein kinase D3 (Homo sapiens) (UniProt O94806). Description: Inhibition of recombinant full-length human PKD3 at 10 uM using KKLRRTLSVA as substrate measured after 40 mins in presence of [gamma33P]ATP by scintillation counting method.
In assay [17] the target is cGMP-dependent protein kinase 1 (Homo sapiens) (UniProt Q13976). Description: Inhibition of recombinant full-length human PKG1beta at 10 uM using RRRLSFAEPG as substrate measured after 40 mins in presence of [gamma33P]ATP by scintillation counting method.
The test system of assay [18] is Proto-oncogene tyrosine-protein kinase receptor Ret (Homo sapiens), P07949 [V804M]. Description: Inhibition of human Ret V804M mutant (658 to end residues) using KKKVSRSGLYRSPSMPENLNRPR as substrate measured after 40 mins in presence of [gamma33P]ATP by scintillation counting method. In short, it runs like this:
as §1

The species named for assay [19] is Mus musculus. Description: Inhibition of recombinant full-length mouse PI3K p110alpha/p65alpha (1 to 571 residues) at 10 uM using phosphatidylinositol-4, 5-bisphosphate as substrate measured after 40 mins by HTRF assay. Background: Time-resolved FRET reads energy transfer from a long-lived donor to a nearby acceptor.
For assay [20], the species on record is Mus musculus. Description: Inhibition of recombinant full-length mouse PI3K p110beta/p85alpha R123L mutant at 10 uM using phosphatidylinositol-4, 5-bisphosphate as substrate measured after 40 mins by HTRF assay.
Assay [21] has as its system PI3-kinase p110-alpha/p85-alpha (Homo sapiens), P27986+P42336 [E542K]. The assay can be described thus: Inhibition of recombinant full-length human PI3K p110alpha/p85alpha E542K mutant at 10 uM using phosphatidylinositol-4, 5-bisphosphate as substrate measured after 40 mins by fluorescence assay. The class given is protein-complex assay.
Assay [22] deals with Protein kinase C epsilon type (Homo sapiens) (UniProt Q02156). Description: Inhibition of recombinant human PKCepsilon (2 to end residues) at 10 uM using ERMRPRKRQGSVRRRV as substrate measured after 40 mins in presence of [gamma33P]ATP by scintillation counting method.

The source made the active and inactive calls. The calls are words filed in the database; no cut-off is given here.

Sequence of Myosin-IIIb (Homo sapiens) (Q8WXR4 whole entry, the tested form may be a part): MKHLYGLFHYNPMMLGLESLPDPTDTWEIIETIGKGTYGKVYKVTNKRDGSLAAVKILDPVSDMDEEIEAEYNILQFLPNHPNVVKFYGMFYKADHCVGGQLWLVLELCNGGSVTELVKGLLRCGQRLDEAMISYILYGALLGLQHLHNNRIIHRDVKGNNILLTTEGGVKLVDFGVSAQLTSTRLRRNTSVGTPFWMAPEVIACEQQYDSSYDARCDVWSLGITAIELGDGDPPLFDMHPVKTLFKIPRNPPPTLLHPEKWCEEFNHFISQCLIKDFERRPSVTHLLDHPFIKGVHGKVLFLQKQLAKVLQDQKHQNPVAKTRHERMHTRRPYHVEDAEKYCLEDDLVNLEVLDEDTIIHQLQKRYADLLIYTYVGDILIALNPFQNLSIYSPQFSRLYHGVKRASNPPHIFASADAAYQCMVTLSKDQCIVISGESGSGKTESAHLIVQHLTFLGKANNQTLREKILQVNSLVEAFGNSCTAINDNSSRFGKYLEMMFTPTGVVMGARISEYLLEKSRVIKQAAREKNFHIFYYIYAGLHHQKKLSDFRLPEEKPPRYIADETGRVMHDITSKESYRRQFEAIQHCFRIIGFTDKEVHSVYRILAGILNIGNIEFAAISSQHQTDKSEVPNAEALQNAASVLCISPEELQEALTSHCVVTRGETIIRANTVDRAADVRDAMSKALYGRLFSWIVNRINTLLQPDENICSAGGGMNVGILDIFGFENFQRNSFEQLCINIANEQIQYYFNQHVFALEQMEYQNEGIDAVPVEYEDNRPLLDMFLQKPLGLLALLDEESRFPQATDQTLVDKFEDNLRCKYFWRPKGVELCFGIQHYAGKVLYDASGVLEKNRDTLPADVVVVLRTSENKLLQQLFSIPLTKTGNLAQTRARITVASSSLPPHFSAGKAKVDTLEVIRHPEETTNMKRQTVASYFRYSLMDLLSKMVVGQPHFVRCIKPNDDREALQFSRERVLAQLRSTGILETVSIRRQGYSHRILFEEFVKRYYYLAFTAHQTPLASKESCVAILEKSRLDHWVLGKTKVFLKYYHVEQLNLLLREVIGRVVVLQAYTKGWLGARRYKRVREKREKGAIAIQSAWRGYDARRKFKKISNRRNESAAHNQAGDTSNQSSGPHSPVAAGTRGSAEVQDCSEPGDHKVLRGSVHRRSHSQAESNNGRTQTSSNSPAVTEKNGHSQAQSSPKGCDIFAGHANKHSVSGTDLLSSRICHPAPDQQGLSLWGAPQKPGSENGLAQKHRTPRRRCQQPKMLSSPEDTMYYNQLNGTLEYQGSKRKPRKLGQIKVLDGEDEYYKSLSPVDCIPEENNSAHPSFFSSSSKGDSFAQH
Sequence of Hepatocyte growth factor receptor (Homo sapiens), P08581 [D1228N] (P08581 whole entry D1228N): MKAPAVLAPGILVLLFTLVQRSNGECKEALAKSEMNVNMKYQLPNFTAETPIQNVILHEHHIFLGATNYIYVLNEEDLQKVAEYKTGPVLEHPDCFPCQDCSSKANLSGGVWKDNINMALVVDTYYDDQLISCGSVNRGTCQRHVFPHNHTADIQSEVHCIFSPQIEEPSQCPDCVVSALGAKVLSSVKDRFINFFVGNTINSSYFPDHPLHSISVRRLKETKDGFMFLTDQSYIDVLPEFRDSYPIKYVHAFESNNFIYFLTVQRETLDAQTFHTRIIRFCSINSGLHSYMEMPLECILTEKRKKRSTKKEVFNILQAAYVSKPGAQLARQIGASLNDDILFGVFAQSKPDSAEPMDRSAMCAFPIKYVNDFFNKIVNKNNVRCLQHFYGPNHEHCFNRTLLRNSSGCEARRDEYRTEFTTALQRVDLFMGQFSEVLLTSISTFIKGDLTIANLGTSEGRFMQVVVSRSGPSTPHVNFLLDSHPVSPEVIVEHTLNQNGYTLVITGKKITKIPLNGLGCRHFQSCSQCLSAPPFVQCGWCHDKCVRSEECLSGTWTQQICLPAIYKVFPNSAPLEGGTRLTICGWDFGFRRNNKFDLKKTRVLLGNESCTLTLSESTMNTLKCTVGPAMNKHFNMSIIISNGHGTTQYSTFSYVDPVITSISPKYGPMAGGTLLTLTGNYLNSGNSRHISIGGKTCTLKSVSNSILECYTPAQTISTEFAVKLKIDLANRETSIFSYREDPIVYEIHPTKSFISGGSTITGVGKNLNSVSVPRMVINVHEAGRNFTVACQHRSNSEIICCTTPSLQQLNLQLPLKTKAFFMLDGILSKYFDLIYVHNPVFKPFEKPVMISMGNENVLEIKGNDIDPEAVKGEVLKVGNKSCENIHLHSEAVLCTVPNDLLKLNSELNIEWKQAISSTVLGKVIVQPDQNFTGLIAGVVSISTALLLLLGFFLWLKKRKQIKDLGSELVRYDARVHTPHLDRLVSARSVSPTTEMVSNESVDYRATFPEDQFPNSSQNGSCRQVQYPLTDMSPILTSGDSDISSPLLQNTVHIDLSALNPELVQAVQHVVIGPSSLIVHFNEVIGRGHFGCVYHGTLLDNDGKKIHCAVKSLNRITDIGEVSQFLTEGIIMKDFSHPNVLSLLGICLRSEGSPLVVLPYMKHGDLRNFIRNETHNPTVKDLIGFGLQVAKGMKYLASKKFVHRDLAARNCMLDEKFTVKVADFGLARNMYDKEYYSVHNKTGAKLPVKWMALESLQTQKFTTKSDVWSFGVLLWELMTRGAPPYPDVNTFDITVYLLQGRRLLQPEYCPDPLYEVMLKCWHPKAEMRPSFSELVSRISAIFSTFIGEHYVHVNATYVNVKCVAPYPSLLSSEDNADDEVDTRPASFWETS
Sequence of Serine/threonine-protein kinase PRP4 homolog (Homo sapiens) (Q13523 whole entry): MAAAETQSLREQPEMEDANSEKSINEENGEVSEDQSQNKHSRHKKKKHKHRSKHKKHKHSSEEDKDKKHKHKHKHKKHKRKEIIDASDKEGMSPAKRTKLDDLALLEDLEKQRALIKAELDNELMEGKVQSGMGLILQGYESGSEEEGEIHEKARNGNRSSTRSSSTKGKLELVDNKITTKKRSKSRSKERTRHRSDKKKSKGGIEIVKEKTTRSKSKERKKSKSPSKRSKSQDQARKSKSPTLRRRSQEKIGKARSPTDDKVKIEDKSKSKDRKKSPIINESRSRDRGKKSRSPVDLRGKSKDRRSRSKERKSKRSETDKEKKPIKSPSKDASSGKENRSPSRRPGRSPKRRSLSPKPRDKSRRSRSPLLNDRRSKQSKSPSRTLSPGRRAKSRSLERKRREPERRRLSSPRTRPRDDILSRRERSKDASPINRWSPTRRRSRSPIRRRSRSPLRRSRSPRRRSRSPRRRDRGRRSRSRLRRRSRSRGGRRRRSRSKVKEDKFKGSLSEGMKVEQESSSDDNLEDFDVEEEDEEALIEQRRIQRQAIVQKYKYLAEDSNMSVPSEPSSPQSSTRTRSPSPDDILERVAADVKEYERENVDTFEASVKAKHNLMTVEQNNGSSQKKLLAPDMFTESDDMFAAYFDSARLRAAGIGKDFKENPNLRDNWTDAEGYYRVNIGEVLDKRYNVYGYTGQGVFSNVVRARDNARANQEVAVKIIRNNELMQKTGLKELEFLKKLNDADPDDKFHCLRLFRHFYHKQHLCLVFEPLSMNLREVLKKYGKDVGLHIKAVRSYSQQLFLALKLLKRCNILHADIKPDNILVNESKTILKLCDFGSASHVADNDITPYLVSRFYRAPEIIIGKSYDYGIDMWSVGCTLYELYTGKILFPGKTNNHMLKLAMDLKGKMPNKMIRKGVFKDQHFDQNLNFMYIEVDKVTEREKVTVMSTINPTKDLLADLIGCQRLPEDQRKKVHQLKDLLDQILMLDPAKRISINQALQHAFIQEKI
Sequence of Serine/threonine-protein kinase BRSK1 (Homo sapiens) (Q8TDC3 whole entry): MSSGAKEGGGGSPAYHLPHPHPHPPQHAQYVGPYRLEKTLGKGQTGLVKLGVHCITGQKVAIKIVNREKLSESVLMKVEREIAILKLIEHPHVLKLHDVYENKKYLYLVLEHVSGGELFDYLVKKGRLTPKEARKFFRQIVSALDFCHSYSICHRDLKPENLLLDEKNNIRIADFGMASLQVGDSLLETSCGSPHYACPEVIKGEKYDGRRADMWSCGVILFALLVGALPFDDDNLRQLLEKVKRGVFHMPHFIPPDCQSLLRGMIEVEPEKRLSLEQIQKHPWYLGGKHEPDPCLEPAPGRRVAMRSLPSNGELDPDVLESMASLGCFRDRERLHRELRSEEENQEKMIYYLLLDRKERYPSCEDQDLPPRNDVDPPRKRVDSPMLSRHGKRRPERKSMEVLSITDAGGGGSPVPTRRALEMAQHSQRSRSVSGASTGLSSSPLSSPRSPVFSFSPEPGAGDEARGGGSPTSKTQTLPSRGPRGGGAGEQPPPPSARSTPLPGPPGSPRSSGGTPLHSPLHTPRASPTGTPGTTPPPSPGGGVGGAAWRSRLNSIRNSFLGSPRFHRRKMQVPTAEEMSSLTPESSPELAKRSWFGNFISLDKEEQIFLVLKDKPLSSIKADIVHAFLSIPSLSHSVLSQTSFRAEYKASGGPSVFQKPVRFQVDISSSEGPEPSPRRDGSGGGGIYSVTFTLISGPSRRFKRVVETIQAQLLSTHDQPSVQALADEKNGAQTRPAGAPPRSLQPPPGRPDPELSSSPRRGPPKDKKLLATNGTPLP
Sequence of Serine/threonine-protein kinase pim-2 (Homo sapiens) (Q9P1W9 whole entry, looked up): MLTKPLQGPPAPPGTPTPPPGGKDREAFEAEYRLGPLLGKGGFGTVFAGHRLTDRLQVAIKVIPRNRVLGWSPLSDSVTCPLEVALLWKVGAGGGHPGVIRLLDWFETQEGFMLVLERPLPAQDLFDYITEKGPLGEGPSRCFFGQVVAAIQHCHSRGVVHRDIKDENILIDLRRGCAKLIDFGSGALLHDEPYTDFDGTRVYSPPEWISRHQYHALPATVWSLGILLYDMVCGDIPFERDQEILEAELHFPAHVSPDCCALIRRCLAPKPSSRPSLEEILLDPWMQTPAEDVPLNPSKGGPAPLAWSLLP

Turning to `CN1C[C@H](Nc2nc3cc[nH]c3c(=O)n2C)C[C@H](c2ccc3c(c2)OCCO3)C1`, the inhibition entry in [1], in assay [5], in assay [6], in assay [7], in assay [8] and in assay [9] was “inactive” each time. Besides, the inhibition result in assay [10], in assay [11], in assay [12], in [13], in assay [14] and in [15] was “inactive” in each case. The inhibition result in assay [16], in assay [17], in assay [18], in assay [19], in [20] and in [21] was “inactive” each time. Also, the inhibition result in [22] is “inactive”. The ΔTm in [2] is 5.3 °C. The molecule further returned a Kd in [3] of 917 nM. For the same molecule, in [4], the outcome was inactive.

Usually ΔTm stands for the change in melting temperature against a reference sample. As usually defined, the Kd is the constant that tells how readily two partners part at equilibrium. Lower therefore signals tighter binding.
